The record followed here is ChEMBL document CHEMBL4725242, “Discovery of GS-9688 (Selgantolimod) as a Potent and Selective Oral Toll-Like Receptor 8 Agonist for the Treatment of Chronic Hepatitis B” (J Med Chem, 2020).

Calls of active or inactive are those of the source.

The nature of data set [1]: Drug metabolism in human hepatocytes assessed as glucuronidation. The class given is ADME, cell-based, Hepatocyte.
Data set [2] concerns the target T1, Toll-like receptor 7 (Homo sapiens) (UniProt Q9NYK1).
T1 sequence (whole entry): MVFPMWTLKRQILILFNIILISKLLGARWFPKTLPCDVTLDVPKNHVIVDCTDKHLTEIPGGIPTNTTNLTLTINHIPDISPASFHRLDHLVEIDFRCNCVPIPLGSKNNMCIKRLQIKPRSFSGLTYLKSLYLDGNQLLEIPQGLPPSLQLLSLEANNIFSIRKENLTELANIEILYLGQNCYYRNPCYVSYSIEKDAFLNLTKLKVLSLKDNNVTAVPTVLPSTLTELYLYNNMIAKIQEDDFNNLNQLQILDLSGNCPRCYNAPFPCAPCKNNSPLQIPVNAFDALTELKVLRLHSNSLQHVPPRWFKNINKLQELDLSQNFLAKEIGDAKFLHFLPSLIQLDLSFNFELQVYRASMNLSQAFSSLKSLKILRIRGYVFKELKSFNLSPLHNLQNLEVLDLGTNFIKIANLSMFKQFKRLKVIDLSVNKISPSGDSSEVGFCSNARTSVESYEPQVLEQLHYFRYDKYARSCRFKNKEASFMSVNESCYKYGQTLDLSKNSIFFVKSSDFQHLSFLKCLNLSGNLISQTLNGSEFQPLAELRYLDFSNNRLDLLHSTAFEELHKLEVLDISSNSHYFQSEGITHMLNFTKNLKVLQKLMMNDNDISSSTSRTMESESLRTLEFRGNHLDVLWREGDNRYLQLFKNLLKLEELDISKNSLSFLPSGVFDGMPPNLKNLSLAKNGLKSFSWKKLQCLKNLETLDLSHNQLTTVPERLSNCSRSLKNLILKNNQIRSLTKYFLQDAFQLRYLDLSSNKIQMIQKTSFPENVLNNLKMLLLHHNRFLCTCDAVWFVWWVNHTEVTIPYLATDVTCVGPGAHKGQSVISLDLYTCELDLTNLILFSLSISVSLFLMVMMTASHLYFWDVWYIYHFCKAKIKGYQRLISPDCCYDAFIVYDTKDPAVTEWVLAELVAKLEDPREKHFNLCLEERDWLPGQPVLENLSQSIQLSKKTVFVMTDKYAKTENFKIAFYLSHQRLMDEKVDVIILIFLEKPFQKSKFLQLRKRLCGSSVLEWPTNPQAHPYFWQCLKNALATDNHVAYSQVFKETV
Put plainly: Agonist activity at human TLR7 expressed in HEK293 cells assessed as increase in NF-kappaB activation incubated for 24 hrs by quanti-blue SEAP reporter gene assay. The class given is cell-based. As to conditions: filed as agonist. The essentials:
(§1)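 HEK293 cells stably expressing individual human TLRs or other innate immune receptors, used as reporter gene assays. Minimum effective concentration defined as the level giving a 3-fold rise over background.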

Data set [3] has as its target T2, C-type lectin domain family 7 member A (Homo sapiens) (UniProt Q9BXN2).
T2 sequence (whole entry): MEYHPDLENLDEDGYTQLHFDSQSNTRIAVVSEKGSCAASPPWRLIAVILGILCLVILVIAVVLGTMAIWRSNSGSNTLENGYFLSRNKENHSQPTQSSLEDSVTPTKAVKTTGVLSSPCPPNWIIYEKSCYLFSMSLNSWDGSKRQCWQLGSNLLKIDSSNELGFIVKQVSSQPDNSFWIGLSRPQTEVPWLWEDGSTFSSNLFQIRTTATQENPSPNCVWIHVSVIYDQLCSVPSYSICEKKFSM
In words: Agonist activity at human Dectin1a expressed in HEK293 cells assessed as increase in NF-kappaB activation up to 10 uM incubated for 24 hrs by quanti-blue SEAP reporter gene assay. The data set is classed as cell-based. The settings on record: dose microM <=10, time 24.0 hrs. The essentials:
as §1
A general note: Reporter assays use an easily measured gene product as a stand-in for the process of interest.

The nature of data set [4]: Immunomodulatory activity in human primary hepatocytes infected with HBV assessed as stimulation of CD8+T cell response to virus by measuring decrease in HBsAg production treated with media from PBMC stimulated with 10 nM compound for 10 days relative to control. Also on record: scale not given: the % may be the effect or the level left. The data set is classed as functional. The settings on record: time 10 day.

On to `CCCC[C@](C)(CO)Nc1nc(N)nc2cc(F)cnc12` [SELGANTOLIMOD], for which, in data set [1], the Drug metabolism entry is “Metabolite_Detected”. Further, in data set [2], the MEC was 5.2 µM. Further, the outcome in data set [3] was inactive. Also, the Activity in data set [4] is reported as above 50%.
